From PubChem
TRPC4 act: activators of mouse TRPC4 channel, primary screen, Fluo4 calcium, HEK293 TRPC4beta/mu-opioid cells | B-score at 10 µM | Fluo4 calcium fluorescence; hits give high values | hit rate 0.49% among 310,000 | AID 2237, 2010;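 active means B-score above 5 SD of library B-scores, and initial fluorescence ratio not above library mean plus 5 SD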;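 further: positive B-score marks a calcium rise read as TRPC4 activation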
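Incubation: 45 min room-temperature Fluo4 loading, 110 s read / System: HEK293 cells stably co-expressing mouse TRPC4beta and mu-opioid receptor / Signal: Fluo4 fluorescence, kinetic / Control set: buffer (low) and maximal DAMGO (high) / Measure: integrated baseline-normalised fluorescence ratio, converted to per-well B score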
TRPC6 inh: mouse TRPC6 channel inhibitors, primary screen, cell-based, HEK293, membrane potential dye. Short transient receptor potential channel 6 (Mus musculus), Q61143. ACh-evoked depolarization; hits give low values. B-score at 10 µM. hit rate 1.1% among 310,000. AID 2553, 2010;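 active means B-score under library mean minus 3 SD, initial fluorescence not abnormally high, positive integrated signal ratio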;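 further: B-score derived from integrated fluorescence ratio over the kinetic read; more negative B-score means stronger inhibition of depolarization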
Target sequence (Q61143 whole entry, looked up): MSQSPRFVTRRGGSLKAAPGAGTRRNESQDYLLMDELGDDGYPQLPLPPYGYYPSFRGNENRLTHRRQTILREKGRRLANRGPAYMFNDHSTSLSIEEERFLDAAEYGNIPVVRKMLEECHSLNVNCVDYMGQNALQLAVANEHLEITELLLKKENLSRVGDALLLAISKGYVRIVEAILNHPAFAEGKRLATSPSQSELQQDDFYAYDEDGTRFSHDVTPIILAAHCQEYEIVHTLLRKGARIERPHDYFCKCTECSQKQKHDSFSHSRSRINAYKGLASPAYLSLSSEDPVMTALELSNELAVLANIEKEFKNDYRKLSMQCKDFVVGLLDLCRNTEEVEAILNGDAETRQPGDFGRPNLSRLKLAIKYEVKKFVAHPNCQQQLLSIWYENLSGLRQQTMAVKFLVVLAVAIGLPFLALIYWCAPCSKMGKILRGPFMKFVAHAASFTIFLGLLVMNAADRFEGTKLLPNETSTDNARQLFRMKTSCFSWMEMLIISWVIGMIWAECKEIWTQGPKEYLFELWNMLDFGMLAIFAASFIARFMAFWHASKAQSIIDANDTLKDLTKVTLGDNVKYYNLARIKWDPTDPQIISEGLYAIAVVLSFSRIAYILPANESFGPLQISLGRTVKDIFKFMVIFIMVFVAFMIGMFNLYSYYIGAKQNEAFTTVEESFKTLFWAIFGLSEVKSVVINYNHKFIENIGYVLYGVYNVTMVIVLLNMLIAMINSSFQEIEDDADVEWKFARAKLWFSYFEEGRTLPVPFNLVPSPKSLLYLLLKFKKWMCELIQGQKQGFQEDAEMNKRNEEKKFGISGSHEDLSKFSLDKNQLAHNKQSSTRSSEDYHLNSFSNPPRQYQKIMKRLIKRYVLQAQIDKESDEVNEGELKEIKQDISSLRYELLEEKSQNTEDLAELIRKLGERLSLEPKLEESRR
TRPC4 PAM: positive allosteric modulators of TRPC4, primary screen, cell-based, mouse TRPC4beta, HEK293 mu-opioid, Fluo-4 calcium. DAMGO EC20, Fluo-4 Ca2+ flux; hits give high values. AID 2227, 2009. Short transient receptor potential channel 4 (Mus musculus), Q9QUQ5. hit rate 0.42% among 310,000. B-score at 10 µM;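 active means B-score of calcium response area above 5 SD of library B-scores, with initial fluorescence ratio within 5 SD of library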
TRPC6 activator: mouse TRPC6 channel activators, primary screen, cell-based, HEK293, membrane potential dye. hit rate 0.13% among 310,000. AID 2550, 2010. HEK293-TRPC6 membrane potential dye fluorescence; hits give high values. B-score at 10 µM. Short transient receptor potential channel 6 (Mus musculus), Q61143;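 active means B-score of the integrated fluorescence ratio above library mean plus 3 SD, and starting fluorescence ratio within library mean plus 5 SD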;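 further: higher score means more depolarization so channel activation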
TRPC4 block: inhibitors of mouse TRPC4 channel, primary screen, Fluo4 calcium, HEK293 TRPC4beta/mu-opioid cells | DAMGO-evoked Fluo4 calcium flux; hits give low values | B-score at 10 µM | hit rate 0.39% among 300,000 | AID 2247, 2010;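 active means B-score over 3 SD under the library average, no early fluorescence shift, positive overall ratio signal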
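Assay system: Stable TRPC4beta/mu-opioid receptor HEK293 cells | Reagent: DAMGO in two steps, submaximal then maximal | Compound dosing: Single concentration per test compound | Signal: Fluo4 Ca2+ flux fluorescence | Evaluation: Per-well B score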
TRPC4 sel inh 2: second selectivity test of TRPC6 inhibitors: effect on mouse TRPC4 | shares compounds with TRPC6 inh | HEK293 TRPC4/MOR, membrane potential dye fluorescence; channel activated by saturating DAMGO dose | inhibition, % at 10 µM | hit rate 42% among 920 | AID 2776;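 active means compounds whose fluorescence signal differed from control wells by over 3 SD, either direction, in both duplicate plates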
TRPC4 spec: mouse TRPC4 modulation by TRPC6 hits, confirmation, selectivity assay for TRPC6 inhibitor project, cell-based, HEK293 TRPC4/mu-opioid, membrane potential dye; shares compounds with TRPC6 inh; membrane potential fluorescence; activity change, negative = inhibition, % at 10 µM; hit rate 61% among 920;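 active means rise or fall in signal beyond 3 SD of buffer-only wells in both replicate plates, either sign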;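 further: integrated kinetic ratio of fluorescence range over baseline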
HEK293 MPD ctr 2-1: nonspecific membrane potential effects, parental HEK293, confirmation, counter-screen for TRPC6 inhibitor project, cell-based, second counter screen | shares compounds with TRPC6 inh | parental HEK293 membrane potential dye fluorescence; maximal acetylcholine challenge after compound addition | signal change vs control, % at 10 µM | hit rate 31% among 920 | AID 2779, 2010;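 active means membrane potential signal moving either way by over 3 SD of the maximum-effect control, in both duplicate plates, meaning non-specific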
HEK293 MPD ctr-1: membrane potential modulation in parental HEK293, confirmation, counter-screen for TRPC6 inhibitor project, cell-based. AID 2780, 2010. parental HEK293 membrane potential dye fluorescence. hit rate 60% among 920. shares compounds with TRPC6 inh. membrane potential signal change, % at 10 µM;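 active means membrane potential signal shifting up or down by more than 3 SD of buffer-only wells, on both duplicate plates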
HEK293 MPD ctr-2: parental HEK293 membrane potential modulation, confirmation, counter-screen for TRPC6 modulator project, cell-based; shares compounds with TRPC6 inh; membrane potential dye fluorescence; membrane potential signal change, % at 10 µM; hit rate 51% among 2,400;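 active means membrane potential signal moves up or down beyond 5 SD from buffer-only wells, on both duplicate plates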
HEK293 MPD ctr 2-2: second check of TRPC6 modulator effects in parental HEK293 cells. hit rate 14% among 2,400. AID 488926. inhibition, % at 10 µM. shares compounds with TRPC6 inh. membrane potential dye fluorescence; after compound, maximal acetylcholine stimulation;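 active means membrane potential signal drops by more than 5 SD from the mean control signal, in both duplicate plates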
TRPC4 ctr mod: TRPC4 modulation by TRPC6 hit compounds, confirmation, selectivity assay for TRPC6 modulator project, cell-based, HEK293 TRPC4/mu-opioid, membrane potential dye, mouse; hit rate 69% among 2,400; shares compounds with TRPC6 inh; membrane potential fluorescence; AID 488927, 2010; percent change from control (negative = decrease, positive = increase), % at 10 µM;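 active means membrane potential signal moved up or down beyond 5 SD of buffer control wells, in both duplicate plates, actives on both sides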
TRPC4/MOR inh 2: mouse TRPC4 off-target activity of TRPC6 modulators, second screen | shares compounds with TRPC6 inh | hit rate 55% among 2,400 | inhibition, % at 10 µM | HEK293 TRPC4/mu-opioid, membrane potential dye fluorescence; stimulated with maximal-effect DAMGO | AID 488928;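 active means drop in membrane potential signal beyond 5 SD of the control wells in both duplicate plates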;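 further: TRPC4 counter screen for TRPC6 hits run under conditions tuned for TRPC6 not TRPC4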
TRPC6 inh conf: mouse TRPC6 channel inhibitors, confirmation, HEK293 cells, membrane potential dye, duplicate | shares compounds with TRPC6 inh | ACh-evoked depolarization | inhibition, % at 10 µM | hit rate 43% among 3,300 | AID 488960, 2010;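 active means fluorescence ratio falls more than 5 SD below the full-stimulation control mean, in both duplicate runs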;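 further: integrated fluorescence ratio of peak minus minimum over baseline after agonist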
TRPC6 act confirm: mouse TRPC6 channel activators, confirmation, HEK293 cells, membrane potential dye, duplicate | shares compounds with TRPC6 inh | HEK293-TRPC6 membrane potential dye fluorescence, FDSS | activation, % at 10 µM | hit rate 11% among 2,800 | AID 488961, 2010;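 active means ratio signal rise beyond 5 SD above unstimulated control wells' mean, seen in both duplicate runs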
Of the large screens only hits and unclear results are named; the others gave an inactive call (follow-up assays come after a bar, where shown). Shown are actives, neighbours in structure and some others; about 2.3% of the full set was active somewhere.

FC(F)Sc1ccc(-n2cc(-c3ccc(Cl)cc3)[n+]3c2CCC3)cc1	TRPC6 inh -7 | TRPC4 sel inh 2 inactive | TRPC4 spec -14% | HEK293 MPD ctr 2-1 -40% | HEK293 MPD ctr-1 -216% | TRPC6 inh conf 53% | TRPC6 act confirm inactive
Cc1ccc(C)c2nc3sc(C(=O)N4CCOCC4)c(N)c3cc12	TRPC4 act 74, TRPC6 inh -8.7, TRPC6 activator 33 | HEK293 MPD ctr-2 898% | HEK293 MPD ctr 2-2 inactive | TRPC4 ctr mod 128% | TRPC4/MOR inh 2 inactive | TRPC6 inh conf inactive | TRPC6 act confirm 78%
CC1CCCN(CCCNC(=O)c2ccc3c(c2)N(Cc2ccc(F)cc2)C(=O)c2ccccc2S3=O)C1 (stereo not given)	TRPC4 act 55, TRPC6 inh -5.1 | HEK293 MPD ctr-2 inactive | HEK293 MPD ctr 2-2 inactive | TRPC4 ctr mod inactive | TRPC4/MOR inh 2 77% | TRPC6 inh conf 57% | TRPC6 act confirm inactive
C/C(=N\Nc1nc2ccccc2[nH]1)c1ccc(N2CCOCC2)cc1	TRPC6 inh -5.76 | HEK293 MPD ctr-2 inactive | HEK293 MPD ctr 2-2 inactive | TRPC4 ctr mod -13.5% | TRPC4/MOR inh 2 inactive | TRPC6 inh conf inactive | TRPC6 act confirm inactive
Cc1nc2c(o1)CCc1ccccc1C2N1CCN(C)CC1 (stereo not given)	TRPC6 inh -9.4 | TRPC4 sel inh 2 inactive | TRPC4 spec 8.0% | HEK293 MPD ctr 2-1 -14% | HEK293 MPD ctr-1 11% | TRPC6 inh conf 74%
CN(C)CCOC(C1CCCCC1)C1CCCCC1	TRPC6 inh -5.53 | HEK293 MPD ctr-2 229.5% | HEK293 MPD ctr 2-2 inactive | TRPC4 ctr mod 52.5% | TRPC4/MOR inh 2 50.5% | TRPC6 inh conf 39.0%
COc1ccc(OC)c(S(=O)(=O)NCC(c2ccc3c(c2)OCO3)N2CCOCC2)c1 (stereo not given)	none
COC(=O)c1[nH]c2ccc(Br)cc2c1NC(=O)C(C)N1CCN(C2CCCCC2)CC1 (stereo not given)	TRPC6 inh -7.62 | TRPC4 sel inh 2 42.5% | TRPC4 spec -17.9% | HEK293 MPD ctr 2-1 29.0% | HEK293 MPD ctr-1 -144.5% | TRPC6 inh conf 88.1% | TRPC6 act confirm inactive
Nc1cc(N2CCCCC2)c(Cl)cc1[N+](=O)[O-]	none
CS(=O)(=O)c1ccc(Cl)c(NC(=O)COC(=O)c2cccc(S(=O)(=O)N3CCCCC3)c2)c1	TRPC6 inh -5.7 | HEK293 MPD ctr-2 inactive | HEK293 MPD ctr 2-2 inactive | TRPC4 ctr mod inactive | TRPC4/MOR inh 2 inactive | TRPC6 inh conf inactive | TRPC6 act confirm inactive
COc1ccc(OC)c(S(=O)(=O)Nc2c(NC3CCCCC3)c3ccccc3oc2=O)c1	none
Cc1cc(C)c2cc3c(ccn3C3OC[C@H](O)[C@H](O)[C@H]3O)cc2n1 (stereo not given in full)	TRPC6 inh -7.1 | HEK293 MPD ctr-2 inactive | HEK293 MPD ctr 2-2 inactive | TRPC4 ctr mod -68% | TRPC4/MOR inh 2 34% | TRPC6 inh conf inactive | TRPC6 act confirm inactive
COC(=O)c1[nH]c2ccccc2c1NC(=O)CN1CCN(C/C=C/c2ccccc2)CC1	TRPC6 inh -7.84 | TRPC4 sel inh 2 30.5% | TRPC4 spec -16.0% | HEK293 MPD ctr 2-1 inactive | HEK293 MPD ctr-1 -176.0% | TRPC6 inh conf 79.4% | TRPC6 act confirm inactive
O=C(NNc1c(F)c(F)cc(F)c1F)c1cc2ccccc2oc1=O	none
COc1ccc(C(c2nnnn2C(C)(C)C)N2CCN(c3nc4ccccc4s3)CC2)cc1 (stereo not given)	none
Cc1ccc(S(=O)(=O)N2CCC(C(=O)NCCCN3CCOCC3)CC2)cc1C	none
Cc1ccc(NC(=O)CSc2nc3ccccc3c(=O)n2CCCN2CCCCC2)cc1C	TRPC6 inh -7.9 | TRPC4 sel inh 2 33% | TRPC4 spec 5.6% | HEK293 MPD ctr 2-1 219% | HEK293 MPD ctr-1 9.0% | TRPC6 inh conf inactive | TRPC6 act confirm inactive
Cc1nc(-c2ccc(S(=O)(=O)NCc3cccnc3)s2)cs1	none
Cc1cc(C)nc(SCC(=O)N(C)CC(=O)Nc2c(Cl)cccc2Cl)n1	none
Cc1ccc(N=Cc2c(O)n(C)c(=O)n(C)c2=O)nc1	TRPC6 inh -5.62 | HEK293 MPD ctr-2 inactive | HEK293 MPD ctr 2-2 inactive | TRPC4 ctr mod -15.0% | TRPC4/MOR inh 2 inactive | TRPC6 inh conf inactive | TRPC6 act confirm inactive
CC(C)Cc1ccc(CN2CCCC(NC(=O)CCN3CCCCC3=O)C2)cc1 (stereo not given)	none
COC(=O)CSc1ccsc1C(=O)O	none
Cc1onc(-c2c(Cl)cccc2Cl)c1C(=O)O/N=C(\C#N)c1c(Cl)cccc1Cl	none
O=c1[nH]c(CN2CCN(c3ccc([N+](=O)[O-])cc3)CC2)nc2ccsc12	none
